The data set can be described thus: Toxicity liver stage against HepG2, at 10uM. It is filed as cell-based. Details: test concentration 10 uM, cell line HepG2-A16-CD81EGFP. Particulars: human, HepG2-A16-CD81EGFP cells; read-out: INHIBITION
In outline: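 Uninfected HepG2-A16-CD81EGFP cells, 3 × 10^3 per well, 1536-well, plated on prespotted compound at 10 μM final, parasite-free screening media added to match infected plates; puromycin 10 μM positive, DMSO 0.5% negative; run in parallel with 48 h PbLuc assay at 37 °C, 5% CO2; viability by CellTiter-Glo luminescence, normalized to controls.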
As to `Cc1c(C)n2c(SCC(=O)N3CCC(C)CC3)nnc2[nH]c1=O`, the cytotoxicity at 10 µM was 0.351%.
Turning to `CCCn1cnc2c1CN(S(=O)(=O)c1ccc(F)cc1)[C@H](C(=O)OC)C2`, the cytotoxicity at 10 µM was 1.2%.
With `O[C@H]1COCCN(Cc2cccc(C(F)(F)F)c2)C1` the figure was -1.8%.
With `CCOCc1nc(N2CCOCC2)sc1C(=O)NCc1ccco1` the figure was 1.64%.
As to `CC(C)(C)c1csc(CCNC(=O)[C@H](c2ccccc2)n2cnnn2)n1`, the cytotoxicity at 10 µM is 2.07%.
In the case of `CC(C)NC(=O)CSc1nc2c(cnn2CCO)c(=O)[nH]1` it was -8.72%.
In the case of `Cc1nnc(CNC(=O)C2CSCCC(=O)N2)o1` (stereo not drawn) it was -10.1%; in that of `CC(C)NC(=O)N1CCCC2(CCN(c3ccsc3)C2=O)C1` (stereo not drawn), -0.42%; in that of `Cc1nc(C)c2c(n1)CCN(Cc1ccsc1)CC2`, -126%.
In the case of `O=C1CCCN1Cc1ncn2c1CN(S(=O)(=O)c1cccs1)CCC2` it was 4.76%; in that of `Cn1cc(C(=O)NCc2cn3c(n2)CN(Cc2ccncc2)CC3)cn1`, 5.71%; in that of `CO[C@H]1CC[C@H]2[C@H]1OCCN2C(=O)C1=CCCC1`, -131%.
In the case of `O=C(O)c1nnn(Cc2ccc(F)cc2)c1-c1cccnc1`, the cytotoxicity at 10 µM is -6.21%.
With `CCc1ccc(NC(=O)CC2Cn3ncnc3NC2=O)cc1` (stereo not drawn) the figure was 6.47%; with `Cc1ccc(C2NC(=O)c3cc(C(C)C)sc3N2)cc1` (stereo not drawn), 7.96%.
In the case of `Cn1c(=O)oc2ccc(S(=O)(=O)N3CCC(c4ccccc4)C3)cc21` (stereo not drawn) it was 5.43%; in that of `O=C(NCC1CCOCC1)c1cc(-c2cccnc2)c2cnccc2n1`, 13.2%; in that of `CCN(CC)S(=O)(=O)c1cc2c3c(c1)c(C)cc(=O)n3CC2`, 5.45%.
For `Cc1nc(C2CCCCN2S(C)(=O)=O)no1` (stereo not drawn), the cytotoxicity at 10 µM was 9.23%.
On to `CC(C)OCCCNS(=O)(=O)c1ccc2c(c1)NC(=O)C(C)O2` (stereo not drawn), for which the cytotoxicity at 10 µM was found to be 0.893%.
In the case of `CCCn1ncc(CN(Cc2cccnc2)Cc2cccs2)c1C` it was 1.64%; in that of `Cc1ccc(N(C)[C@@H]2CC[C@@H]3CN(C(=O)C4CCOCC4)C[C@@H]32)nn1`, -4.43%.
Take `Cc1nc(C2CCN(C(=O)c3cnc(N(C)C)nc3)CC2)c2sccn12`: the cytotoxicity at 10 µM is -4.5%.
With `CCC(CC)(CNC(=O)c1cccn1Cc1cccnc1)N(C)C` the figure was -53.6%; with `Cc1cc(C2CCCN2Cc2cc(-c3ccco3)on2)on1` (stereo not drawn), 1.6%.
For the compound `Cc1nnc(N2CCc3cncnc3C2)c(C#N)c1C`, the cytotoxicity at 10 µM was -154%.
With `Cc1cc(C)n(C2CN(CCC(N)=O)C2)n1` the figure was -5.04%.
Consider `Cc1c(C(=O)N2CCCN(S(C)(=O)=O)CC2)cnn1C`, for which the cytotoxicity at 10 µM turned out to be 17.2%.
With `CC(C)(C)C(NC(=O)CCCS(C)(=O)=O)c1ccc(F)cc1F` (stereo not drawn) the figure was 8.87%; with `CCc1ncnc(N2CCOCC2C(N)=O)c1F` (stereo not drawn), -4.73%; with `N#Cc1cccc(CN(CC(=O)N2CCCC2)CC2CCCO2)c1` (stereo not drawn), -5.52%.
With `CCOC(=O)C1CCN(C(=O)CN2CCCC2Cc2ccccc2)CC1` (stereo not drawn) the figure was 12.7%; with `COc1ccc(CNC(=O)CCc2c(C)noc2C)cc1F`, -6.87%.
On to `CCS(=O)(=O)c1nccn1-c1cccc(F)c1`, for which the cytotoxicity at 10 µM was found to be 3.12%.
`CCN(C(=O)Nc1nncs1)C(C)c1cccc(OC)c1` (stereo not drawn): the cytotoxicity at 10 µM worked out at 4.84%.
With `Cn1c(C(N)=O)ccc1-c1ccccc1` the figure was 3.18%.
With `CCN(CCCNc1ncnc2cc(F)c(F)cc12)S(C)(=O)=O` the figure was 37.7%; with `Cn1c(CN2CCOC(Cn3cncn3)C2)nc2ccccc21` (stereo not drawn), -4.76%; with `O=C(c1ccc(Br)cc1F)N1CCc2ccncc21`, -1.16%.
With `CCOCCS(=O)(=O)N(CC)Cc1ccc(Cl)s1` the figure was -6.15%.
On to `CN(Cc1ccco1)Cc1ccccc1CNC(=O)c1ccncc1`, for which the cytotoxicity at 10 µM is -9.87%.
For `Cc1c(I)cccc1C(=O)NCC1(CO)CC1`, the cytotoxicity at 10 µM is -4.11%.
With `Cc1cccc(N2CCC(NC(=O)CCCc3cccs3)CC2)n1` the figure was -12.5%; with `Cc1cccc(CN2CC[C@@H]3O[C@@H](C(=O)N4CCN(C)CC4)C[C@@H]32)n1`, 1.04%.
With `COCC1COCCC12CCN(S(=O)(=O)c1ccc(C)cc1)CC2` (stereo not drawn) the figure was 4.79%.
With `O=C(c1cccnc1)N1CCc2c(COCC3CC3)cncc2C1` the figure was -77.2%; with `COc1ccc(CN2CC[C@@]3(O)CCCC[C@H]3C2)cc1C(=O)O`, -3.12%.
On to `COc1ccccc1-n1nc(CC(C)C)nc1CSc1nnc(N)s1`, for which the cytotoxicity at 10 µM came to 1.62%.
In the case of `O=C1NCCN1CCNc1cc(-c2ccncc2)nc2ccnn12` it was -4.76%; in that of `CN(CC1Cc2ccccc2CN1C)C(=O)CSc1ccccn1` (stereo not drawn), -1.32%; in that of `CCCn1cc(C(=O)NCCC(=O)NC2CCCCC2)c(C)n1`, -3.31%.
In the case of `Cc1n[nH]c(C)c1CCNC(=O)C1CCCN(Cc2ccco2)C1` (stereo not drawn) it was -6.23%; in that of `CCCn1ncc(C(=O)N2CCN([C@H]3CCCC[C@@H]3O)CC2)c1C`, -137%; in that of `Cc1ccccc1NC(=O)N1CCN(C(=O)C2CC2)[C@@H]2CS(=O)(=O)C[C@@H]21`, 2.78%.
In the case of `c1ccc(Cc2n[nH]c(C3CCOC3)n2)cc1` (stereo not drawn) it was 1.06%.
Consider `COC(=O)c1cc2n(n1)CCN(C(=O)c1csc(CN(C)C)n1)C2`, for which the cytotoxicity at 10 µM is -8.44%.
In the case of `COc1cc(C)c(C2CC(=O)Nc3cc(NS(C)(=O)=O)ccc32)cc1C` (stereo not drawn) it was -15%; in that of `Cc1nc[nH]c1CN(C)Cc1cnn(-c2ccc(F)cc2)c1`, 0.345%; in that of `CNc1ncc(C(=O)N2CCC(c3ccccc3C(=O)O)C2)cn1` (stereo not drawn), -7.67%.
In the case of `Cc1nc[nH]c1-c1nccn1CCN1CCCC1=O` it was -6.88%; in that of `CN1CC2(CCN(C(=O)c3[nH]cnc3-c3ccccc3)C2)OC1=O` (stereo not drawn), 4.43%.
In the case of `CCCOCC(=O)N1CCc2nc(NC)nc(C(=O)N3CCCC3)c2C1` it was -109%.
Regarding `Cc1cc(C)c(C(=O)N2CCOC(CCN(C)C)C2)o1` (stereo not drawn), the cytotoxicity at 10 µM is -1.92%.
As for `CC(Oc1ccc2c(c1)OCO2)C(=O)N1CCC(N2CCCC2)CC1` (stereo not drawn), the cytotoxicity at 10 µM is -4.63%.
In the case of `CN(Cc1cccnc1)CC1CCOc2ccccc2C1` (stereo not drawn) it was -4.92%.
In the case of `O=C1[C@@H]2CN(c3ncc(Cl)cc3F)C[C@]2(C(=O)O)CN1CC1CC1` it was -0.33%.
With `COc1cccc([C@@H]2CCN(Cc3c[nH]c(C)n3)C[C@H]2O)c1`, the cytotoxicity at 10 µM was -2.89%.
In the case of `Cc1cc(CN2CCOCS2(=O)=O)ccc1F` it was -8.02%.
In the case of `Cc1nc(C)n(C2CCCN(C(=O)CCOC(C)C)C2)n1` (stereo not drawn), the cytotoxicity at 10 µM was -1.92%.
For `CCn1cnnc1C1CCN(C(=O)c2ccoc2C)CC1`, the cytotoxicity at 10 µM was -8.04%.
Take `CN(Cc1nc2c(cnn2C)c(=O)[nH]1)Cc1ccco1`: the cytotoxicity at 10 µM was -8.11%.
Consider `CC(C(=O)NCCN1CCCCC1)n1cncn1` (stereo not drawn), for which the cytotoxicity at 10 µM is -3.37%.
As to `Cc1noc(Cl)c1CCC(=O)N1CCC(Nc2cccnn2)CC1`, the cytotoxicity at 10 µM is -2.57%.
Consider `Cc1ccc(-c2nc(C(=O)N3CCN(C(=O)N(C)C)CC3)cs2)c(C)c1`, for which the cytotoxicity at 10 µM is -7.98%.
In the case of `CCCc1nc(C(C)(C)NC(=O)C2CC(=O)N(CC(C)C)C2)no1` (stereo not drawn) it was -5.31%; in that of `Cc1ccc(-c2cc(CNC(=O)N3CCSCC3)on2)cc1`, 2.7%.
Turning to `COc1cccc2cc(CNCc3ccnc(N(C)C)c3)oc12`, the cytotoxicity at 10 µM was -6.87%.
In the case of `CC(c1nc(C(C)(C)C)no1)N1CCN(Cc2ccc(C#N)cc2)CC1` (stereo not drawn) it was -5.38%; in that of `CC(Cn1ccnc1)NC(=O)NCCc1ccc(Cl)s1` (stereo not drawn), -12.4%.
With `COc1cccc(-n2c(C)cc(C(=O)NCCCC(N)=O)c2C)c1` the figure was -11.9%; with `Cc1ccccc1OCCC(=O)N1CCC(c2nncn2C)CC1`, -13.3%; with `CCc1nc(CN2CCCN(C(=O)C(CC)OC)CC2)cs1` (stereo not drawn), -15.8%.
With `COc1ccc(C(=O)NC(CC(=O)O)c2cccs2)c(OC)c1` (stereo not drawn) the figure was -0.463%; with `CSC(C)C(=O)N1CCCN(Cc2nccn2C)CC1` (stereo not drawn), -11.6%; with `CN1CCCN(C(=O)NCCNc2cnccn2)CC1`, -3.4%.
As for `CCOc1ccc(S(=O)(=O)NC(=O)CC2CCCO2)cc1` (stereo not drawn), the cytotoxicity at 10 µM was -16.3%.
For the compound `O=C(NCc1ccc2c(c1)OCO2)Nc1cccnc1N1CCCC1`, the cytotoxicity at 10 µM is -13.4%.
As for `c1ccc(-c2ncc(CNC3CCc4ncnn4C3)cn2)cc1` (stereo not drawn), the cytotoxicity at 10 µM was -0.722%.
In the case of `CCN(CC)CCn1c(=O)oc2ccccc21`, the cytotoxicity at 10 µM is 2.96%.
As to `Cc1noc([C@@H](C)NCc2ccc(F)cc2)c1C(=O)O`, the cytotoxicity at 10 µM was -5.57%.
In the case of `CNC(=O)C1(CCCc2ccncc2)CCN1` (stereo not drawn), the cytotoxicity at 10 µM is -9.08%.
In the case of `c1cc(CN2CCC3(CC2)CC(N2CCCC2)CO3)co1` (stereo not drawn) it was 2.38%.
Take `CN(C)Cc1nn(C)c2c1CCN(C(=O)CC1CC1)C2`: the cytotoxicity at 10 µM was -3.86%.
With `Cn1cccc1C(=O)N[C@@H]1CN(Cc2cccs2)[C@@H]2COC[C@@H]21` the figure was 8.88%; with `Cc1nc(CN2C(=O)COC3(CCN(Cc4ccco4)CC3)C2C)cs1` (stereo not drawn), -13.5%.
Take `c1ccc(Cn2cc3c(n2)C(CNCc2ccco2)OCC3)nc1` (stereo not drawn): the cytotoxicity at 10 µM is -7.85%.
In the case of `Cn1nc(Cn2cccc2)c2c1CN(Cc1ccsc1)C2` it was -133%; in that of `COCCN1C[C@@H]2CC[C@H]1CN(C(=O)CCc1n[nH]c(C)c1C)C2`, -8.92%.

The values are drawn from ChEMBL document CHEMBL4513216, “Probing the Open Global Health Chemical Diversity Library for Multistage-Active Starting Points for Next-Generation Antimalarials” (ACS Infect Dis, 2020).
